Columns and labels:
Cannabinoid receptor 1 [1] = target: T1, Cannabinoid receptor 1 (Homo sapiens, UniProt P21554); assay: Displacement of [3H]CP-55940 from human cloned CB1 receptor at 10 uM by scintillation spectrometry
Cannabinoid receptor 2 [2] = target: T2, Cannabinoid receptor 2 (Homo sapiens, UniProt P34972); assay: Displacement of [3H]CP-55940 from human cloned CB2 receptor by scintillation spectrometry
How it was run: (§1)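 Cloned human CB1 or CB2 receptor membranes incubated with 0.2–0.6 nM [3H]CP55940 in 50 mM Tris–HCl pH 7.0 with 5.0 mM MgCl2, 1.0 mM EGTA and 1.0 mg/ml fatty-acid-free BSA. CB2 ran 60 min at room temperature and CB1 120 min at 30 °C. Samples filtered through PEI/BSA-soaked GF/C filters and rinsed six times with cold buffer. Counted by scintillation, with nonspecific binding defined by WIN55212-2. Ki is the geometric mean of at least three determinations.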

Cannabinoid receptor 1 [3] = target: T1, Cannabinoid receptor 1; assay: Displacement of [3H]CP-55940 from human cloned CB1 receptor by scintillation spectrometry; how it was run: as §1
Cannabinoid receptor 2 [4] = target: T2, Cannabinoid receptor 2; assay: Agonist activity at human cloned CB2 receptor assessed as stimulation of [35S]GTPgammaS binding
Homo sapiens = species on record: Homo sapiens; assay: Ratio of Ki for human cloned CB1 receptor to Ki for human cloned CB2 receptor; how it was run: as §1
Rattus norvegicus [5] = assay: Antiallodynic activity in rat hind paw incisional model assessed as mechanical paw-withdrawal threshold at 30 mg/kg, ip after 30 mins relative to control; type: functional; conditions: route intraperitoneal
How it was run: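 Rat hindpaw incision model. Mechanical paw-withdrawal threshold measured on the left hindpaw, 30 min after ip dosing at 30 mg/kg. N = 8 per group. Compared with the vehicle-treated group.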

Rattus norvegicus [6] = assay: Antiallodynic activity in rat hind paw incisional model assessed as mechanical paw-withdrawal threshold at 300 mg/kg, po after 120 mins in presence of aminobenzotriazole relative to aminobenzotriazole-treated control; type: functional
How it was run: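 Rat hindpaw incision model. Rats pretreated with the P450 suicide inhibitor aminobenzotriazole, then dosed 300 mg/kg po 120 min before testing. Left hindpaw mechanical withdrawal threshold read, N = 8 per group. One-way ANOVA with protected t-test against ABT-vehicle incised animals.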

[7] = Metabolic stability in human liver microsomes after 30 mins; type: ADME, Microsome; conditions: read-out: Stability
[8] = Metabolic stability in rat liver microsomes after 30 mins; type: ADME, Microsome; conditions: read-out: Stability

T2 sequence (P34972 whole entry): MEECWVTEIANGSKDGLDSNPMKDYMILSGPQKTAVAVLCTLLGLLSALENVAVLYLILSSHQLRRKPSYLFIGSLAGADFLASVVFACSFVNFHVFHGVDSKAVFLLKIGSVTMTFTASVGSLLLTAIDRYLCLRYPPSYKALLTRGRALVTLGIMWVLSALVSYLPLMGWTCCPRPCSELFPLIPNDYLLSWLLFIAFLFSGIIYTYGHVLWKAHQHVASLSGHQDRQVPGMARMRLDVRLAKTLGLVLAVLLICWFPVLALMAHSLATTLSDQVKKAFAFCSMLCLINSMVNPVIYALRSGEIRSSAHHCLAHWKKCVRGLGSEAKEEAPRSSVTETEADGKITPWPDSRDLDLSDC
T1 sequence (P21554 whole entry): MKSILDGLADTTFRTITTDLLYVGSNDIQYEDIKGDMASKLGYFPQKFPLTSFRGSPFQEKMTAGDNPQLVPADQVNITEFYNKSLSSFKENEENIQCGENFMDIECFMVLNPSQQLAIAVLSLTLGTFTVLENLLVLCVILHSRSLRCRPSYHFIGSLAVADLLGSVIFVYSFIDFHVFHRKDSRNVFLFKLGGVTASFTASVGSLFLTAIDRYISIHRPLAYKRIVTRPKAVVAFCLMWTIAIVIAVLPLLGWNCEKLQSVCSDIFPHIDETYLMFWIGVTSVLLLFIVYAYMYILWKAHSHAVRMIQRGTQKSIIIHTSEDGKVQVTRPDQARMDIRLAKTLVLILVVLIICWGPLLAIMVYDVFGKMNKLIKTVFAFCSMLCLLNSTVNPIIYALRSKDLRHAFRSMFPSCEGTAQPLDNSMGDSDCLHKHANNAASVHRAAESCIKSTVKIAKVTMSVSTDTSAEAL

Compound	Activity (Cannabinoid receptor 1 [1])	Ki (Cannabinoid receptor 2 [2])	Ki (Cannabinoid receptor 1 [3])	EC50 (Cannabinoid receptor 2 [4])	Ratio Ki (Homo sapiens)	Activity (Rattus norvegicus [5])	Activity (Rattus norvegicus [6])	remaining at 0.5 h [7]	remaining at 0.5 h [8]
Cc1ccc(NC(=O)[C@H]2C[C@@]3(C)CC[C@]2(C)O3)cc1S(=O)(=O)N1CCOCC1	44%	2000 nM							
Cc1ccc(-c2cc(C(C)(C)C)[nH]n2)cc1S(=O)(=O)N1CCOCC1		160 nM	6990 nM	130 nM					
Cc1ccc(-c2nc(CC(C)(C)C)cs2)cc1S(=O)(=O)N1CCOCC1		5.2 nM	200 nM	23 nM	38				
Cc1ccc(-c2nnn[nH]2)cc1S(=O)(=O)N1CCOCC1		> 5000 nM	> 5000 nM						
Cc1ccc(-c2nnn(CC3CCCCC3)n2)cc1S(=O)(=O)N1CCOCC1		82 nM	560 nM	78 nM	6.9				
Cc1ccc(NC(=O)[C@@H]2C[C@@]3(C)CC[C@]2(C)O3)cc1S(=O)(=O)N1CCOCC1		660 nM	2900 nM		4.4				
Cc1ccc(-c2n[nH]c(CC3CCCCC3)n2)cc1S(=O)(=O)N1CCOCC1		27 nM	310 nM	57 nM	11				
Cc1ccc(-c2nc(CC(C)(C)C)c[nH]2)cc1S(=O)(=O)N1CCOCC1		36 nM	1100 nM	47 nM	31				
Cc1ccc(-c2cnc(C(C)(C)C)[nH]2)cc1S(=O)(=O)N1CCOCC1					9.4				
Cc1ccc(NC(=O)C2CCCCC2)cc1S(=O)(=O)N1CCOCC1		120 nM	1900 nM		16				
Cc1ccc(-c2n[nH]c(C(C)(C)C)n2)cc1S(=O)(=O)N1CCOCC1		100 nM	530 nM	130 nM	5.3				
Cc1ccc(NC(=O)[C@H]2C(C)(C)[C@@H]3CC[C@@]2(C)C3)cc1S(=O)(=O)N1CCOCC1		9.4 nM	1200 nM	49 nM	130				
Cc1ccc(C(=O)NC(C(C)(C)C)C(C)(C)C)cc1S(=O)(=O)N1CCOCC1					9				
Cc1ccc(C(=O)N[C@H]2C(C)(C)[C@@H]3CC[C@@]2(C)C3)cc1S(=O)(=O)N1CCOCC1		48 nM	540 nM	25 nM	11				
Cc1ccc(-c2nc(C(C)(C)C)cs2)cc1S(=O)(=O)N1CCOCC1		5.7 nM	260 nM	21 nM	47				
Cc1ccc(NC(=O)C2CCCCC2C)cc1S(=O)(=O)N1CCOCC1 (stereo unspecified)		14 nM	1800 nM	42 nM	130				
Cc1ccc(NC(=O)C(C(C)(C)C)C(C)(C)C)cc1S(=O)(=O)N1CCOCC1		11 nM	1200 nM	31 nM	110				
Cc1ccc(NC(=O)c2ccc(Cl)cc2)cc1S(=O)(=O)N1CCOCC1	25%	2900 nM							
Cc1ccc(-c2noc(CC3CCCCC3)n2)cc1S(=O)(=O)N1CCOCC1		130 nM	740 nM	110 nM	5.9				

Compound	Activity (Cannabinoid receptor 1 [1])	Ki (Cannabinoid receptor 2 [2])	Ki (Cannabinoid receptor 1 [3])	EC50 (Cannabinoid receptor 2 [4])	Ratio Ki (Homo sapiens)	Activity (Rattus norvegicus [5])	Activity (Rattus norvegicus [6])	remaining at 0.5 h [7]	remaining at 0.5 h [8]
Cc1ccc(NC(=O)c2cccc(Cl)c2)cc1S(=O)(=O)N1CCOCC1		120 nM	270 nM	220 nM	2.3				
Cc1ccc(-c2noc(C(C)(C)C)n2)cc1S(=O)(=O)N1CCOCC1		75 nM	510 nM	77 nM	6.8				
Cc1ccc(-c2c[nH]c(C(C)(C)C)n2)cc1S(=O)(=O)N1CCOCC1		81 nM	770 nM	130 nM					
Cc1ccc(NC(=O)[C@@H]2C(C)(C)[C@@H]3CC[C@@]2(C)C3)cc1S(=O)(=O)N1CCOCC1		1.7 nM	640 nM	9.6 nM	380				
Cc1ccc(NC(=O)C2(C)CCCCC2)cc1S(=O)(=O)N1CCOCC1		35 nM	1200 nM	33 nM	34				
Cc1ccc(NC(=O)C2CCCCC2(C)C)cc1S(=O)(=O)N1CCOCC1 (stereo unspecified)		11 nM	790 nM	8400 nM	72				
Cc1ccc(NC(=O)C(C)(C(F)(F)F)C(F)(F)F)cc1S(=O)(=O)N1CCOCC1		23 nM	470 nM	29 nM	20				
Cc1ccc(NC(=O)C2C(C)(C)C2(C)C)cc1S(=O)(=O)N1CCOCC1		23 nM	3400 nM	11 nM	150	183%	262%	1%	2%
Cc1ccc(NC(=O)c2ccccc2Cl)cc1S(=O)(=O)N1CCOCC1		170 nM	1100 nM	390 nM	6.5				
Cc1ccc(-c2cc(CC3CCCCC3)[nH]n2)cc1S(=O)(=O)N1CCOCC1		87 nM	1400 nM	190 nM	16				
Cc1ccc(-c2nc(C(C)(C)C)c[nH]2)cc1S(=O)(=O)N1CCOCC1		23 nM	1100 nM	58 nM	48				
Cc1ccc(C(=O)N[C@@H]2C(C)(C)[C@@H]3CC[C@@]2(C)C3)cc1S(=O)(=O)N1CCOCC1		3.9 nM	130 nM	4.6 nM	31				
Cc1ccc(-c2cc(CC(C)(C)C)[nH]n2)cc1S(=O)(=O)N1CCOCC1		75 nM	750 nM	120 nM	10				
Cc1ccc(NC(=O)C(C)(C)C)cc1S(=O)(=O)N1CCOCC1	4.7%	540 nM							
Cc1ccc(-c2n[nH]c(CC(C)(C)C)n2)cc1S(=O)(=O)N1CCOCC1		85 nM	140 nM	64 nM	1.6				
Cc1ccc(-c2nc(CC3CCCCC3)cs2)cc1S(=O)(=O)N1CCOCC1		23 nM	390 nM	120 nM	17				
Cc1ccc(-c2nnn(CC(C)(C)C)n2)cc1S(=O)(=O)N1CCOCC1		17 nM	130 nM	49 nM	7.6				
Cc1ccc(-c2noc(CC(C)(C)C)n2)cc1S(=O)(=O)N1CCOCC1		59 nM	270 nM	70 nM	4.5				
O=C(NCc1ccccc1)c1ccc(Br)c(S(=O)(=O)N2CCOCC2)c1		800 nM	> 1000 nM						
